The record followed here is ChEMBL document CHEMBL4024729, “Copalic acid analogs down-regulate androgen receptor and inhibit small chaperone protein” (Bioorg Med Chem Lett, 2017).

Assay [1] concerns the target Heat shock protein beta-1 (Homo sapiens) (UniProt P04792). The assay can be described thus: Inhibition of heat shock protein 27 in human LNCaP cells assessed as decrease in AR protein level at 200 uM after 48 hrs by Western blot method. In kind it is cell-based. The method in brief:
(§1)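 LNCaP cells treated with DMSO or compound for 48 h. Whole-cell extracts probed by Western blot with specific antibodies against AR and β-actin. Three independent experiments.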
Background: A western blot detects proteins with antibodies after separation by electrophoresis.

Assay [2] shares this target. The assay can be described thus: Inhibition of heat shock protein 27 in human LNCaP cells assessed as decrease in AR protein level at 20 uM after 48 hrs by Western blot method. It counts as cell-based. Summed up: as §1
For the next assay, the species on record is Homo sapiens. The assay can be described thus: Inhibition of alpha crystallin (unknown origin) assessed as increase in DTT induced insulin aggregation at 10 uM pretreated for 5 mins followed by DTT addition measured after 45 mins. The method in brief: (§2)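 Insulin 1 mg/ml stock and alpha-crystallin 5 mg/ml stock mixed in PBS containing compound. Incubated 5 min at 37 °C, then aggregation started with 1 M DTT stock. A400 followed for 45 min at 37 °C. Controls were insulin with or without alpha-crystallin in 0.1% DMSO. Triplicate wells; three independent experiments.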

Assay [3] deals with Heat shock protein beta-1 (Homo sapiens) (UniProt P04792). In words: Inhibition of heat shock protein 27 in human LNCaP cells assessed as decrease in AR protein level after 48 hrs by Western blot method. In kind it is cell-based. The method in brief: as §1
The test system of a further assay is LNCaP. The assay can be described thus: Growth inhibition of human LNCAP cells after 72 hrs by MTT assay. In kind it is functional, cell-based. Summed up: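 LNCaP cells treated with DMSO or a range of compound concentrations, four replicates each, for 72 h. Viability read by MTT assay.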
In general terms: Formazan colour is commonly taken as a measure of viable cells.

Assay [4] concerns the target Heat shock protein beta-1 (Homo sapiens) (UniProt P04792). The assay can be described thus: Inhibition of heat shock protein 27 in human LNCaP cells assessed as decrease in AR protein level at 5 uM after 48 hrs by Western blot method. It counts as cell-based. The method in brief: as §1
Assay [5] can be described thus: Effect on DTT interaction with insulin at <= 10 uM measured after 45 mins. The method in brief:
as §2

Each structure is given as a SMILES string. Active and inactive are the calls of the source. The rule behind the calls is not given here.

Chain of Heat shock protein beta-1 (Homo sapiens) (P04792 whole entry): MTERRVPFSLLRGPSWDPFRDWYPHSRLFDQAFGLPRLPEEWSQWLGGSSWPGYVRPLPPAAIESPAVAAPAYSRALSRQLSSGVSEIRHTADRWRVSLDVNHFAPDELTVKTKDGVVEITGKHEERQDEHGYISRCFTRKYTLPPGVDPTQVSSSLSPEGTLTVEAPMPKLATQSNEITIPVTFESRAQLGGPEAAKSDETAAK

`C=C1CC[C@@H]2C(C)(C)CCC[C@@]2(C)[C@@H]1CC/C(C)=C/C(=O)O`: the inhibition result in assay [1] is “Active”. For the same compound, the “AR protein decrease (active/not active)” value in assay [2] was “inactive”.
`C=C1CC[C@@H]2C(C)(C)CCC[C@@]2(C)[C@@H]1CC/C(C)=C/C(=O)NCCc1ccccc1`: the “AR protein decrease (active/not active)” value in assay [2] is “Active”.
In the case of `C=C1CC[C@@H]2C(C)(C)CCC[C@@]2(C)[C@@H]1CC/C(C)=C/C(=O)Nc1ccc(OC)cc1`, the inhibition entry (in the assay listed under Homo sapiens; in assay [4]) was “Active” each time. In assay [2], the “AR protein decrease (active/not active)” value was “Active”. For the same compound, the inhibition entry in assay [3] was “Dose-dependent effect”. Also, half-maximal inhibition in the assay on LNCaP (IC50) was put at 1.73 µM. Besides, the result in assay [5] was inactive.
Turning to `C=C1CC[C@@H]2C(C)(C)CCC[C@@]2(C)[C@@H]1CC/C(C)=C/C(=O)Nc1ccc(I)cc1`, the “AR protein decrease (active/not active)” value in assay [2] is “Active”.
With `C=C1CC[C@@H]2C(C)(C)C(OC(C)=O)CC[C@@]2(C)[C@@H]1CC/C(C)=C/C(=O)O` (stereo partly drawn), the inhibition result in assay [1] is “Active”.
On to `C=C1CC[C@@H]2C(C)(C)CCC[C@@]2(C)[C@@H]1CC/C(C)=C/C(=O)Nc1cccc(Br)c1`, for which the “AR protein decrease (active/not active)” value in assay [2] is “Active”.
`C=C1CC[C@@H]2C(C)(C)CCC[C@@]2(C)[C@@H]1CC/C(C)=C/C(=O)Nc1ccc(C)cc1`: the “AR protein decrease (active/not active)” value in assay [2] was “Active”.
Regarding `C=C1CC[C@@H]2C(C)(C)CCC[C@@]2(C)[C@@H]1CC/C(C)=C/C(=O)Nc1ccc(C#N)cc1`, the inhibition entry in the assay listed under Homo sapiens was “Active”. Also, in assay [2], the “AR protein decrease (active/not active)” value was “Active”. In addition, the inhibition result in assay [3] is “Dose-dependent effect”. Further, the IC50 (usually the concentration needed to halve the response being measured) in the assay with LNCaP turned out to be 9.81 µM.
As to `C[C@@H]1CC[C@@]2(C)C(C(=O)O)=CCC[C@@H]2[C@@]1(C)CCc1ccoc1`, in assay [1], the inhibition entry was “Active”.
